From ChEMBL document CHEMBL2375320, “Synthesis and antimicrobial activity of polyhalo isophthalonitrile derivatives” (2013)
Converted amounts (≈) assume the structure as drawn. The source made the active and inactive calls. The calls are words filed in the database; no cut-off is given here.

How the values were obtained:
Assay type in all cases: functional
Candida albicans [1] = assay: Antifungal activity against Candida albicans ATCC 10231 assessed as growth inhibition at 1000 ug/mL after 72 hrs by disk diffusion method; conditions: for zone of inhibition at 1000 µg/mL: ATCC 10231, 72 h, read-out: IZ
Procedure, shortened: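 Candida grown and kept on Sabouraud glucose agar plates. Compounds screened at a fixed 1000 µg/mL, with fluconazole as positive control. Plates incubated at 26 °C for 72 h, then zones of inhibition measured in mm.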

Candida albicans [2] = assay: Antifungal activity against Candida albicans ATCC 10231 assessed as growth inhibition after 24 hrs by microbroth dilution method
Procedure, shortened: (§1)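 Tube dilution: each compound or positive control (norfloxacin, fluconazole) prepared in DMSO at 11 concentrations from 0.98 to 1000 µg/mL. Inoculum and sterile water added to tubes each holding 1 mL of compound solution. Tubes incubated 24 h and inspected for turbidity. MIC is the lowest concentration with no visible growth. Run in triplicate.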

Escherichia coli = assay: Antibacterial activity against Escherichia coli ATCC 8099 assessed as growth inhibition at 1000 ug/mL after 24 hrs by disk diffusion method
Bacillus cereus [3] = assay: Antibacterial activity against Bacillus cereus ATCC 14579 assessed as growth inhibition at 1000 ug/mL after 24 hrs by disk diffusion method; conditions: for zone of inhibition at 1000 µg/mL: ATCC 14579, 24 h, read-out: IZ
Staphylococcus aureus [4] = assay: Antibacterial activity against Staphylococcus aureus ATCC 6538 assessed as growth inhibition after 24 hrs by microbroth dilution method; conditions: ATCC 6538, 24 h; procedure, shortened: as §1
Staphylococcus aureus [5] = assay: Antibacterial activity against Staphylococcus aureus ATCC 6538 assessed as growth inhibition at 1000 ug/mL after 24 hrs by disk diffusion method; conditions: for zone of inhibition at 1000 µg/mL: ATCC 6538, 24 h, read-out: IZ
Bacillus cereus [6] = assay: Antibacterial activity against Bacillus cereus ATCC 14579 assessed as growth inhibition after 24 hrs by microbroth dilution method; conditions: ATCC 14579, 24 h; procedure, shortened: as §1
Pseudomonas aeruginosa = assay: Antibacterial activity against Pseudomonas aeruginosa ATCC 15442 assessed as growth inhibition at 1000 ug/mL after 24 hrs by disk diffusion method

## N#Cc1c(Cl)c(Cl)c(Cl)c(C#N)c1Cl [CHLOROTHALONIL]
Candida albicans [1]
  zone of inhibition at 1000 µg/mL: 9.9 mm
Candida albicans [2]; ATCC 10231, 24 h
  MIC: 0.5 µg/mL (≈ 1.88 µM)
Escherichia coli
  inhibition zone (IZ): inactive
Bacillus cereus [3]
  zone of inhibition at 1000 µg/mL: 20.2 mm
Staphylococcus aureus [4]
  MIC: 0.5 µg/mL (≈ 1.88 µM)
Staphylococcus aureus [5]
  zone of inhibition at 1000 µg/mL: 20.1 mm
Bacillus cereus [6]
  MIC: 0.7 µg/mL (≈ 2.63 µM)
Pseudomonas aeruginosa
  inhibition zone (IZ): inactive

## N#Cc1c(F)c(Cl)c(NCc2ccccc2)c(C#N)c1F
Candida albicans [1]
  zone of inhibition at 1000 µg/mL: 13.9 mm
Candida albicans [2]; ATCC 10231, 24 h
  MIC: 0.5 µg/mL (≈ 1.65 µM)
Escherichia coli
  inhibition zone (IZ): inactive
Bacillus cereus [3]
  zone of inhibition at 1000 µg/mL: 22.6 mm
Staphylococcus aureus [4]
  MIC: 0.5 µg/mL (≈ 1.65 µM)
Staphylococcus aureus [5]
  zone of inhibition at 1000 µg/mL: 23.1 mm
Bacillus cereus [6]
  MIC: 0.4 µg/mL (≈ 1.32 µM)
Pseudomonas aeruginosa
  inhibition zone (IZ): inactive

## COc1ccc(Nc2c(Cl)c(Cl)c(C#N)c(Cl)c2C#N)cc1
Candida albicans [1]
  inhibition zone (IZ): inactive
Escherichia coli
  inhibition zone (IZ): inactive
Bacillus cereus [3]
  inhibition zone (IZ): inactive
Staphylococcus aureus [5]
  inhibition zone (IZ): inactive
Pseudomonas aeruginosa
  inhibition zone (IZ): inactive

## N#Cc1c(F)c(F)c(F)c(C#N)c1F
Candida albicans [1]
  inhibition zone (IZ): inactive
Escherichia coli
  inhibition zone (IZ): inactive
Bacillus cereus [3]
  inhibition zone (IZ): inactive
Staphylococcus aureus [5]
  inhibition zone (IZ): inactive
Pseudomonas aeruginosa
  inhibition zone (IZ): inactive

## CCCSc1c(Cl)c(N)c(C#N)c(SCCC)c1C#N
Candida albicans [2]; ATCC 10231, 24 h
  MIC: > 1000 µg/mL
Escherichia coli
  inhibition zone (IZ): inactive
Bacillus cereus [3]
  inhibition zone (IZ): inactive
Staphylococcus aureus [4]
  MIC: 250 µg/mL (≈ 767 µM)
Staphylococcus aureus [5]
  zone of inhibition at 1000 µg/mL: 7.5 mm
Bacillus cereus [6]
  MIC: > 1000 µg/mL
Pseudomonas aeruginosa
  inhibition zone (IZ): inactive

## CCCSc1c(F)c(N)c(C#N)c(SCCC)c1C#N
Escherichia coli
  inhibition zone (IZ): inactive
Bacillus cereus [3]
  zone of inhibition at 1000 µg/mL: 7.4 mm
Staphylococcus aureus [5]
  zone of inhibition at 1000 µg/mL: 7.9 mm
Pseudomonas aeruginosa
  inhibition zone (IZ): inactive

## COc1ccc(Nc2c(F)c(F)c(C#N)c(F)c2C#N)cc1
Candida albicans [1]
  inhibition zone (IZ): inactive
Candida albicans [2]
  MIC: inactive
Escherichia coli
  inhibition zone (IZ): inactive
Bacillus cereus [3]
  zone of inhibition at 1000 µg/mL: 8.6 mm
Staphylococcus aureus [4]
  MIC: 375 µg/mL (≈ 1240 µM)
Staphylococcus aureus [5]
  zone of inhibition at 1000 µg/mL: 8.7 mm
Bacillus cereus [6]
  MIC: > 1000 µg/mL
Pseudomonas aeruginosa
  inhibition zone (IZ): inactive

## CCCSc1c(Cl)c(SCCC)c(C#N)c(F)c1C#N
Candida albicans [1]
  inhibition zone (IZ): inactive
Candida albicans [2]; ATCC 10231, 24 h
  MIC: > 500 µg/mL
Escherichia coli
  inhibition zone (IZ): inactive
Bacillus cereus [3]
  zone of inhibition at 1000 µg/mL: 7.5 mm
Staphylococcus aureus [4]
  MIC: 11.7 µg/mL (≈ 35.6 µM)
Staphylococcus aureus [5]
  zone of inhibition at 1000 µg/mL: 8.8 mm
Bacillus cereus [6]
  MIC: > 1000 µg/mL
Pseudomonas aeruginosa
  inhibition zone (IZ): inactive

## N#Cc1c(N)c(F)c(F)c(C#N)c1F
Candida albicans [1]
  zone of inhibition at 1000 µg/mL: 7.5 mm
Candida albicans [2]; ATCC 10231, 24 h
  MIC: 62.5 µg/mL (≈ 317 µM)
Escherichia coli
  inhibition zone (IZ): inactive
Bacillus cereus [3]
  zone of inhibition at 1000 µg/mL: 8 mm
Staphylococcus aureus [4]
  MIC: 125 µg/mL (≈ 634 µM)
Staphylococcus aureus [5]
  zone of inhibition at 1000 µg/mL: 11.8 mm
Bacillus cereus [6]
  MIC: 104 µg/mL (≈ 529 µM)
Pseudomonas aeruginosa; ATCC 15442, 24 h, read-out: IZ
  zone of inhibition at 1000 µg/mL: 7.8 mm

## N#Cc1c(N)c(Cl)c(F)c(C#N)c1F
Candida albicans [1]
  zone of inhibition at 1000 µg/mL: 7.3 mm
Candida albicans [2]; ATCC 10231, 24 h
  MIC: 15.6 µg/mL (≈ 73 µM)
Escherichia coli
  inhibition zone (IZ): inactive
Bacillus cereus [3]
  zone of inhibition at 1000 µg/mL: 7.4 mm
Staphylococcus aureus [4]
  MIC: 46.9 µg/mL (≈ 220 µM)
Staphylococcus aureus [5]
  zone of inhibition at 1000 µg/mL: 8.6 mm
Bacillus cereus [6]
  MIC: > 1000 µg/mL
Pseudomonas aeruginosa
  inhibition zone (IZ): inactive

## CCCSc1c(Cl)c(N)c(C#N)c(Cl)c1C#N
Candida albicans [2]; ATCC 10231, 24 h
  MIC: > 1000 µg/mL
Escherichia coli
  inhibition zone (IZ): inactive
Bacillus cereus [3]
  zone of inhibition at 1000 µg/mL: 7 mm
Staphylococcus aureus [4]
  MIC: 500 µg/mL (≈ 1750 µM)
Staphylococcus aureus [5]
  zone of inhibition at 1000 µg/mL: 7 mm
Bacillus cereus [6]
  MIC: > 1000 µg/mL
Pseudomonas aeruginosa
  inhibition zone (IZ): inactive

## N#Cc1c(N)c(Sc2ccccc2)c(Sc2ccccc2)c(C#N)c1Sc1ccccc1
Escherichia coli
  inhibition zone (IZ): inactive
Bacillus cereus [3]
  inhibition zone (IZ): inactive
Staphylococcus aureus [5]
  inhibition zone (IZ): inactive
Pseudomonas aeruginosa
  inhibition zone (IZ): inactive

## N#Cc1c(Cl)c(Cl)c(NCc2ccccc2)c(C#N)c1Cl
Candida albicans [1]
  inhibition zone (IZ): inactive
Escherichia coli
  inhibition zone (IZ): inactive
Bacillus cereus [3]
  inhibition zone (IZ): inactive
Staphylococcus aureus [5]
  inhibition zone (IZ): inactive
Pseudomonas aeruginosa
  inhibition zone (IZ): inactive

## CN(C)CCCNc1c(F)c(N)c(C#N)c(F)c1C#N
Escherichia coli
  inhibition zone (IZ): inactive
Bacillus cereus [3]
  zone of inhibition at 1000 µg/mL: 7.1 mm
Staphylococcus aureus [5]
  zone of inhibition at 1000 µg/mL: 7 mm
Pseudomonas aeruginosa
  inhibition zone (IZ): inactive

## N#Cc1c(F)c(C#N)c(Sc2ccccc2)c(Cl)c1Sc1ccccc1
Candida albicans [1]
  inhibition zone (IZ): inactive
Escherichia coli
  inhibition zone (IZ): inactive
Bacillus cereus [3]
  inhibition zone (IZ): inactive
Staphylococcus aureus [5]
  inhibition zone (IZ): inactive
Pseudomonas aeruginosa
  inhibition zone (IZ): inactive
